# KCNQ1 block: inhibitors of human KCNQ1 channel, primary screen, cell-based, thallium flux, high-throughput; Potassium voltage-gated channel subfamily KQT member 1 (Homo sapiens), P51787; CHO-K1 KCNQ1, FluxOR thallium flux fluorescence; stronger effect = higher value; B-score at 10 µM; 1.3% of 310,000 active;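 active = compounds whose thallium flux B-score, printed positive for inhibition, exceeds three library SD while starting fluorescence stays within three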;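 also: channel opened by potassium depolarization with thallium stimulus after 20 min compound exposure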
# hERG protect: hERG rescue from dofetilide block, primary screen, cell-based, CHO-hERG, FluxOR thallium flux, dofetilide IC70; Voltage-gated inwardly rectifying potassium channel KCNH2 (Homo sapiens), Q12809; dofetilide IC70 present; activation (rescue from dofetilide block), less the hit threshold, % at 10 µM; 0.51% of 310,000 active; AID 1511, 2009;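 active = activation above the mean of controls blocked by dofetilide plus 5 SD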;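 also: thallium influx through hERG after potassium depolarization seen as dye fluorescence rise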
# KCNK3 block: human KCNK3 channel inhibitors, primary screen, CHO cells, FluxOR thallium flux, B-score | FluxOR fluorescence; stronger effect = lower value | B-score at 10 µM | 0.84% of 340,000 active;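 active = B-score under library mean minus 4 SD, starting fluorescence ratio at most library mean plus 5 SD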;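 also: more negative B-score means stronger inhibition of thallium flux through KCNK3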
# Target sequence (O14649 whole entry, looked up): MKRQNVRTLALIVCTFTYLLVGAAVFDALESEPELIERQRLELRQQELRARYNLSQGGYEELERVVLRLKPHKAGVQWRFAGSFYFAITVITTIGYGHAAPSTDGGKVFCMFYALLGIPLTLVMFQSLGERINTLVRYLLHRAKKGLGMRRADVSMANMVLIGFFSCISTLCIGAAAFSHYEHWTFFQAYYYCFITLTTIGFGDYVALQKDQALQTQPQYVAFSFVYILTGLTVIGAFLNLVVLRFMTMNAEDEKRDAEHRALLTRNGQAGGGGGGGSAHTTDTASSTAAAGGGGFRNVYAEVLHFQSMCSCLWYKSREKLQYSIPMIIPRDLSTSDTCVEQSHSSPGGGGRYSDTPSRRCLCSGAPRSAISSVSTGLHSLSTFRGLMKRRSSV
# KCNK9 block: KCNK9 potassium channel inhibitors, primary screen, HEK293 cells, thallium flux; Potassium channel subfamily K member 9 (Homo sapiens), Q9NPC2; FluxOR thallium flux fluorescence; stronger effect = lower value; B-score at 10 µM; 1.2% of 310,000 active;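 active = ratio B-score over 3 SD below the library mean, with starting fluorescence within 5 SD of its mean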;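 also: negative B-score means less thallium flux so channel inhibition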
# KCNQ1 act: potentiators or activators of KCNQ1 channel, primary screen, cell-based, thallium flux, high-throughput; Potassium voltage-gated channel subfamily KQT member 1 (Homo sapiens), P51787; CHO-K1 KCNQ1, thallium flux FluxOR fluorescence; stronger effect = higher value; B-score at 10 µM; 0.35% of 310,000 active; AID 2648, 2010;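 active = fluorescence ratio B-score, a plate-corrected score, at least three library SD, with initial intensity B-score within 5 SD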
#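 Assay system: stable KCNQ1 CHO-K1 line; medium: assay buffer, equal DMSO in all wells; timing: 90 min dye loading and 20 min compound exposure, both at room temperature; technique: kinetic FluxOR thallium fluorescence, 10-s 1-Hz baseline, 110-s post-stimulus read; read-out basis: B score of baseline-normalized fluorescence ratio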
# KCNK9 inh conf: KCNK9 potassium channel inhibitors, confirmation, HEK293 cells, thallium flux, duplicate. inhibition, % at 10 µM. 43% of 4,900 active. shares compounds with KCNK9 block. FluxOR thallium flux fluorescence. AID 492992, 2010;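 active = thallium signal inhibited by more than 5 SD of the compound-free buffer control wells, on both duplicate plates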;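 also: 0% = assay buffer control wells without compound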
# Kir2-1 spec: mouse Kir2.1 channel inhibition, confirmation, selectivity assay for KCNK9 modulator project, cell-based, HEK293, thallium flux; AID 492993, 2010; shares compounds with KCNK9 block; Kir2.1 cells, FluxOR thallium flux fluorescence; inhibition, % at 10 µM; 4% of 4,900 active;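 active = thallium signal drop more than 5 SD beyond the mean of the no-compound control wells, seen in both duplicate plates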;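 also: signal is fluorescence rise after thallium addition divided by baseline fluorescence; plate controls were assay buffer only for no effect and full block by chlorpromazine control for full effect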
# KCNK9 uninduced: thallium flux in non-induced HEK293 cells, confirmation, counter-screen for KCNK9 inhibitor project, cell-based, second counter screen, non-induced KCNK9-HEK293 | inhibition, % at 10 µM | 40% of 4,900 active | AID 492997, 2010 | shares compounds with KCNK9 block | FluxOR thallium flux;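 active = thallium signal drop beyond 5 SD of the untreated control mean, on both duplicate plates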;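 also: plate controls were buffer only IC0 wells for no effect and SID17386958 at its maximal inhibitory level for full effect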
# KCNK3 inh conf: retest of human KCNK3 channel inhibitors, confirmation, CHO cells, FluxOR thallium flux, triplicate; shares compounds with KCNK3 block; 99% of 2,400 active; ratio percent of control, % at 10 µM; FluxOR fluorescence; 0% buffer, 100% carvedilol maximal block;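 active = ratio percent of control, averaged over triplicates, above buffer control mean plus 5 SD, cut at about 64% in these data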;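 also: ratio is the fluorescence rise from min to max over baseline after thallium stimulus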
# KCNK3 noninduced: thallium flux inhibition in non-induced cells, primary screen, counter-screen for KCNK3 inhibitor project, cell-based, non-induced KCNK3 line, FluxOR thallium, triplicate | 40% of 2,400 active | thallium flux ratio (lower = more inhibition) at 10 µM | non-induced KCNK3 parental cells; stronger effect = lower value | shares compounds with KCNK3 block;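 active = thallium flux ratio, averaged over three wells, more than 5 SD below the buffer control mean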;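 also: host cells are CHO cells without KCNK3 induction; ratio is peak minus trough fluorescence over baseline then normalized to buffer controls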
# Starred values were filed as active, the others as inactive; i = inactive; · = no result given. Shown are actives, neighbours in structure and some others; about 3.1% of the full set was active somewhere.
SMILES,KCNQ1 block,hERG protect,KCNK3 block,KCNK9 block,KCNQ1 act,KCNK9 inh conf,Kir2-1 spec,KCNK9 uninduced,KCNK3 inh conf,KCNK3 noninduced
CCN(Cc1ccccc1)C(=O)COc1cc(=O)n(CC)c2ccccc12,i,-8,i,i,i,i,i,i,·,·
CCn1c(SCc2ccc(OC)c(F)c2)nc2ccccc2c1=O,i,-3,-12*,-20*,i,78%*,i,46%*,107*,i
CCOc1ncccc1C(=O)OC(C)C(=O)Nc1ccc(Cl)cn1 (centres undefined),·,·,i,·,·,·,·,·,·,·
Cc1nc2nc(-c3ccccc3)cn2nc1C,i,3,i,i,i,·,·,·,·,·
COc1ccc(Nc2oc(COc3ccc(OC)cc3)nc2C#N)cc1,i,-8,i,i,i,·,·,·,·,·
CCC(C)Sc1cc(-c2nc3cc(C)ccn3c2NC2CCCCC2)ccc1OC (centres undefined),·,·,i,·,·,·,·,·,·,·
CCOCC(=O)Nc1cc(C(F)(F)F)ccc1Oc1cccc(Br)c1,i,-4,i,-12*,i,74%*,i,54%*,99*,i
Cc1cc(-c2ccc(C(C)C)c(S(=O)(=O)N3CCC(C)CC3)c2)on1,15*,-6,-17*,-17*,i,66%*,i,53%*,75*,i
Cc1c(Cl)cccc1NC(=S)NCCc1ccccn1,i,-4,i,i,i,·,·,·,·,·
Cc1cccc(CN2C(=O)[C@@H]3Cc4c([nH]c5ccccc45)C(C)(C)N3C2=O)c1,i,-8,i,i,i,i,i,i,·,·
O=C(OCC(=O)N(CCc1ccccc1)Cc1ccccc1)c1ccccc1NCCO,i,-20,-9.9*,-9.5*,i,56%*,i,i,95*,i
O=C(CCCSc1nnnn1-c1cccc2ccccc12)c1ccc(F)cc1,i,-15,-9.6*,-8.2*,i,i,34%*,i,102*,i
Cn1cccc1/C=N/N1CCN(Cc2ccccc2)CC1,i,-3,i,i,i,·,·,·,·,·
O=C(CN1CCN(C(=O)C2CC2)CC1)Nc1ccc(Cl)cc1F,·,·,i,·,·,·,·,·,·,·
Cc1cc(C)cc(C(=O)NC(=S)Nc2ccc(Cc3ccncc3)cc2)c1,i,-10,-10*,i,i,i,i,i,98*,i
Cc1ccc(NC(=S)N(CCN2CCCCC2)Cc2ccco2)cc1Cl,i,-10,-10*,-8.2*,i,i,i,26%*,108*,i
CCOC(=O)c1cc(-c2cccc(C(F)(F)F)c2)nc2nc(SC)[nH]c(=O)c12,i,-6,i,i,i,·,·,·,·,·
Cc1cc(C(=O)NNC(=S)Nc2cccc(C(F)(F)F)c2)nn1C,i,-5,i,i,i,·,·,·,·,·
CCCCC(C(=O)NC1CCCC1)N(Cc1ccco1)C(=O)Cn1nnc(-c2ccc(F)cc2)n1 (centres undefined),i,-4,-12*,-22*,i,54%*,i,37%*,92*,i
Cn1nc(-c2ccccc2)c(C#N)c1Sc1cccc(Cl)c1,i,-10,-9.1*,-11*,i,55%*,i,52%*,113*,0.15*
Cc1cn(C2OC(COC(=O)c3ccccc3)C(OC(=O)c3ccccc3)C2OC(=O)c2ccccc2)c(=O)[nH]c1=O (centres undefined),i,-17,-11*,-10*,i,38%*,i,34%*,103*,0.16*
Cc1ccc(COc2ccccc2-c2cc(C(=O)N/N=C/c3cccnc3)[nH]n2)cc1,i,-15,-12*,-19*,i,64%*,i,26%*,118*,i
CCN1CCCc2cc(CN(CCN3CCOCC3)C(=S)Nc3cccc(Cl)c3)ccc21,i,-13,i,i,i,i,i,i,·,·
CCc1ccc(-c2cc(C)no2)cc1S(=O)(=O)N1CCC(C)CC1,i,-11,-10*,-9.3*,i,i,i,46%*,102*,i
Cc1noc(C)c1CSc1nc2[nH]ncc2c(=O)n1-c1ccccc1,i,-7,i,i,i,·,·,·,·,·
SMILES,KCNQ1 block,hERG protect,KCNK3 block,KCNK9 block,KCNQ1 act,KCNK9 inh conf,Kir2-1 spec,KCNK9 uninduced,KCNK3 inh conf,KCNK3 noninduced
Cc1c(C(=O)N(C)Cc2cccc(F)c2)oc2c(Cl)cccc12,i,-10,-11*,-14*,i,47%*,i,49%*,104*,i
CS(=O)(=O)C1=NN2C(=N)/C(=C\c3ccc(OC(=O)c4ccco4)cc3)C(=O)N=C2S1,i,-10,i,i,i,·,·,·,·,·
O=c1[nH]c2ccccc2nc1C(Nc1ccccc1)c1ccccc1 (centres undefined),i,-9,i,i,i,·,·,·,·,·
O=C(NC(c1ccccc1)c1ccccc1)c1ccc(CO)cc1,i,-1,i,i,i,·,·,·,·,·
Cc1cc(C(=O)N/N=C/c2ccc(-c3cccc(Br)c3)o2)n[nH]1,i,-14,-11*,-17*,i,44%*,i,i,87*,i
N#Cc1cccc(C(c2nnnn2C2CCCC2)N2CCC(Cc3ccccc3)CC2)c1 (centres undefined),i,-16,-11*,-12*,i,58%*,i,30%*,112*,0.15*
CCOC(=O)c1ccccc1NC(=O)c1cccc([N+](=O)[O-])c1,i,-4,i,i,i,·,·,·,·,·
NC(=O)c1cc[n+](CC(=O)NC(=O)Nc2ccccc2)cc1,·,·,i,·,·,·,·,·,·,·
CCCCn1c(N)c(N(CC(C)C)C(=O)c2ccc(OCC3CCCO3)cc2)c(=O)[nH]c1=O (centres undefined),i,-12,i,i,i,·,·,·,·,·

# High-throughput results: PubChem, Johns Hopkins Ion Channel Center
